Experimental data from paper PMC9924312 (Asian Pacific Journal of Cancer Prevention : APJCP, 2022).

Key:
[1] = system: neuroblastoma SH-SY5Y; test: MTT antiproliferative assay, 72 h exposure; format: cell-based, human
Method in brief: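 SH-SY5Y cells were kept in 1:1 EMEM/F12 with 10% FBS at 37°C under 5% CO2. After trypsin/EDTA detachment and trypan-blue counting, cells were plated in 96-well format and allowed 24 h to attach. They were then incubated ±test compound for 72 h. IC50 was derived from a logarithmic trend line of the cytotoxicity plots.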

[2] = system: dermal fibroblasts (BJ ATCC CRL-2522); test: MTT antiproliferative assay on normal cells, 72 h exposure; format: cell-based, human; conditions: read-out: IC50 Fibroblast
Method in brief: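 Human BJ dermal fibroblasts were grown in DMEM at 37°C under humidified 5% CO2. Cells were detached with 0.25% trypsin/0.53 mM EDTA, counted by trypan blue, seeded in 96-well plates and left 24 h to attach, then exposed to test compound or no drug for 72 h. IC50 was taken from a logarithmic trend line.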

IC50 ([1]; read-out: IC50 SH-SY5Y, MTT, 72 h): 1060 ± 190 nM
Compound: CC(=O)O.CCN(CC)CC[n+]1ccc2c(C)c3[nH]c4ccc(O)cc4c3c(C)c2c1 [Compound 3]
% SH-SY5Y 10µM (percentage inhibition) ([1]; 10 µM, 72 h exposure): 74.22 ± 0.025% | % SH-SY5Y 50µM (percentage inhibition) ([1]; 50 µM, 72 h exposure): 78.23 ± 0.057% | IC50 [2]: 303 ± 1 nM
